We go through 2 compounds from ChEMBL document CHEMBL1133105, “Antimalarial, antitrypanosomal, and antileishmanial activities and cytotoxicity of bis(9-amino-6-chloro-2-methoxyacridines): influence of the linker” (J Med Chem, 2000).

As usually defined, the IC50 is the concentration at which inhibition is half-maximal. The low end stands for greater potency in that assay, the high end for weaker potency in that assay.

Molecules are shown by their SMILES.

The first experiment deals with MRC5. The experiment in a line: Cytotoxicity on MRC-5 cells at 3.13 uM. Type of experiment: functional. To be noted: Homo sapiens. The method in brief:
(§1)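 MRC-5 human diploid embryonic lung cells seeded at 5 000/well, washed after 24 h, then given 2-fold drug dilutions (25, 12.5, 6.25, 3.13 µM) in RPMI + 5% FCS, final DMSO below 0.5%. Incubated 7 days at 37 °C, 5% CO2. MTT colorimetric read-out, scored as % reduction of absorbance at 540 nm versus untreated controls.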
Compound `COc1ccc2nc3cc(Cl)ccc3c(NCCCN(CCCNc3c4ccc(Cl)cc4nc4ccc(OC)cc34)C(=O)C(CC(=O)OC3CCCCC3)NC(=O)OC(C)(C)C)c2c1` (centres undefined) showed a cytotoxicity at 3.13 µM of 40%.

The compound `COc1ccc2nc3cc(Cl)ccc3c(NCCCCCCCCCCCCNc3c4ccc(Cl)cc4nc4ccc(OC)cc34)c2c1` showed a cytotoxicity at 3.13 µM of 0%.

Another experiment relates to Trypanosoma brucei. As to the kind of experiment: Percentage of activity against Trypanosoma brucei at 1.56 uM. Type of experiment: functional.
Settings: not given
The method in brief:
(§2)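 Bloodstream-form T. brucei in HMI-9 medium, 10 000 parasites/well, exposed to 12.5, 6.25, 3.13 and 1.56 µM drug for 4 days. Read-out is % inhibition of parasite multiplication. Macrophage toxicity judged on mouse primary peritoneal macrophages.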
Regarding `COc1ccc2nc3cc(Cl)ccc3c(NCCCN(CCCNc3c4ccc(Cl)cc4nc4ccc(OC)cc34)C(=O)C(CC(=O)OC3CCCCC3)NC(=O)OC(C)(C)C)c2c1` (centres undefined), the “Percent inhibition of parasite multiplication” value is 100%.

As for `COc1ccc2nc3cc(Cl)ccc3c(NCCCCCCCCCCCCNc3c4ccc(Cl)cc4nc4ccc(OC)cc34)c2c1`, the “Percent inhibition of parasite multiplication” value stood at 70%.

The subject of the next experiment is Trypanosoma cruzi. The experiment in a line: Percentage of activity against Trypanosoma cruzi at 1.56 uM. Type of experiment: functional.
Settings: not given
An outline of the steps: (§3)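 Mouse peritoneal macrophages, 30 000/well, infected after 24 h with about 100 000 T. cruzi trypomastigotes per well plus 2-fold drug dilutions (12.5–1.56 µM). Incubated 4 days at 37 °C, 5% CO2. Methanol-fixed, Giemsa-stained and scored microscopically as % reduction of total parasite load (free trypomastigotes plus intracellular amastigotes) versus untreated controls.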
`COc1ccc2nc3cc(Cl)ccc3c(NCCCN(CCCNc3c4ccc(Cl)cc4nc4ccc(OC)cc34)C(=O)C(CC(=O)OC3CCCCC3)NC(=O)OC(C)(C)C)c2c1` (centres undefined): the Parasite load reduction was found to be 0%.

`COc1ccc2nc3cc(Cl)ccc3c(NCCCCCCCCCCCCNc3c4ccc(Cl)cc4nc4ccc(OC)cc34)c2c1` showed a Parasite load reduction of 0%.

A further experiment has as its system MRC5. The experiment in a line: Cytotoxicity on MRC-5 cells at 12.5 uM. To be noted: Homo sapiens. Type of experiment: functional. The method in brief:
as §1
`COc1ccc2nc3cc(Cl)ccc3c(NCCCN(CCCNc3c4ccc(Cl)cc4nc4ccc(OC)cc34)C(=O)C(CC(=O)OC3CCCCC3)NC(=O)OC(C)(C)C)c2c1` (centres undefined) gave a cytotoxicity at 12.5 µM of 100%.

`COc1ccc2nc3cc(Cl)ccc3c(NCCCCCCCCCCCCNc3c4ccc(Cl)cc4nc4ccc(OC)cc34)c2c1` had a cytotoxicity at 12.5 µM of 20%.

In the next experiment the test system is Plasmodium falciparum. As to the kind of experiment: In vitro sensitivity for Plasmodium falciparum FcB1R.
Settings: not given
The class given is functional, organism-based. An outline of the steps:
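Asynchronous P. falciparum cultures in human erythrocytes (0.5% parasitemia, 1% haematocrit) exposed to serially diluted drug for 24 h at 37 °C. [3H]hypoxanthine (0.5 µCi/well) then added for a further 24 h. Uptake compared with drug-free controls on the same plate. IC50 taken from the concentration–response curve, averaged over independent experiments. DMSO ≤0.1%.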
On to `COc1ccc2nc3cc(Cl)ccc3c(NCCCN(CCCNc3c4ccc(Cl)cc4nc4ccc(OC)cc34)C(=O)C(CC(=O)OC3CCCCC3)NC(=O)OC(C)(C)C)c2c1` (centres undefined), for which the IC50 came out at 31 nM.

In turn, `COc1ccc2nc3cc(Cl)ccc3c(NCCCCCCCCCCCCNc3c4ccc(Cl)cc4nc4ccc(OC)cc34)c2c1` returned an IC50 of 176 nM.

The subject of another experiment is Trypanosoma brucei. As to the kind of experiment: Percentage of activity against Trypanosoma brucei at 12.5 uM. The class given is functional.
Settings: not given
The method in brief: as §2
`COc1ccc2nc3cc(Cl)ccc3c(NCCCN(CCCNc3c4ccc(Cl)cc4nc4ccc(OC)cc34)C(=O)C(CC(=O)OC3CCCCC3)NC(=O)OC(C)(C)C)c2c1` (centres undefined): the “Inhibition of parasite multiplication” value came to 100%.

Turning to `COc1ccc2nc3cc(Cl)ccc3c(NCCCCCCCCCCCCNc3c4ccc(Cl)cc4nc4ccc(OC)cc34)c2c1`, the “Inhibition of parasite multiplication” value worked out at 100%.

A further experiment has as its system Trypanosoma cruzi. The experiment in a line: Percentage of activity against Trypanosoma cruzi at 12.5 uM.
Settings: not given
The class given is functional. An outline of the steps: as §3
On to `COc1ccc2nc3cc(Cl)ccc3c(NCCCN(CCCNc3c4ccc(Cl)cc4nc4ccc(OC)cc34)C(=O)C(CC(=O)OC3CCCCC3)NC(=O)OC(C)(C)C)c2c1` (centres undefined), for which the “T. cruzi parasite load reduction” value was found to be 98%.

For `COc1ccc2nc3cc(Cl)ccc3c(NCCCCCCCCCCCCNc3c4ccc(Cl)cc4nc4ccc(OC)cc34)c2c1`, the “T. cruzi parasite load reduction” value is reported as 90%.

The next experiment concerns Trypanosoma brucei. As to the kind of experiment: Percentage of activity against Trypanosoma brucei at 3.13 uM.
Settings: not given
Type of experiment: functional. An outline of the steps: as §2
For `COc1ccc2nc3cc(Cl)ccc3c(NCCCN(CCCNc3c4ccc(Cl)cc4nc4ccc(OC)cc34)C(=O)C(CC(=O)OC3CCCCC3)NC(=O)OC(C)(C)C)c2c1` (centres undefined), the Parasite growth inhibition stood at 100%.

In turn, `COc1ccc2nc3cc(Cl)ccc3c(NCCCCCCCCCCCCNc3c4ccc(Cl)cc4nc4ccc(OC)cc34)c2c1` had a Parasite growth inhibition of 100%.

A further experiment deals with Trypanosoma cruzi. As to the kind of experiment: Percentage of activity against Trypanosoma cruzi at 6.25 uM Concentration. The class given is functional.
Settings: not given
The method in brief: as §3
As for `COc1ccc2nc3cc(Cl)ccc3c(NCCCN(CCCNc3c4ccc(Cl)cc4nc4ccc(OC)cc34)C(=O)C(CC(=O)OC3CCCCC3)NC(=O)OC(C)(C)C)c2c1` (centres undefined), the “Reduction of T. cruzi parasite load” value amounted to 70%.

Turning to `COc1ccc2nc3cc(Cl)ccc3c(NCCCCCCCCCCCCNc3c4ccc(Cl)cc4nc4ccc(OC)cc34)c2c1`, the “Reduction of T. cruzi parasite load” value worked out at 40%.

The test system of a further experiment is Leishmania infantum. The experiment in a line: Percentage of activity against Leishmania infantum at 1.56 uM. Type of experiment: functional.
Settings: not given
The method in brief:
(§4)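 Starch-stimulated mouse peritoneal macrophages, 30 000/well, infected after 24 h with spleen-derived L. infantum amastigotes (10:1) together with 2-fold drug dilutions (12.5–1.56 µM). Incubated 7 days at 37 °C, 5% CO2. Wright-stained slides scored microscopically as % reduction of total parasite load or of infected macrophages. Uninfected treated cultures judged microscopically for macrophage toxicity.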
For `COc1ccc2nc3cc(Cl)ccc3c(NCCCN(CCCNc3c4ccc(Cl)cc4nc4ccc(OC)cc34)C(=O)C(CC(=O)OC3CCCCC3)NC(=O)OC(C)(C)C)c2c1` (centres undefined), the “Antileishmanial activity (% reduction of parasite load)” value is listed as 20%.

In the case of `COc1ccc2nc3cc(Cl)ccc3c(NCCCCCCCCCCCCNc3c4ccc(Cl)cc4nc4ccc(OC)cc34)c2c1`, the “Antileishmanial activity (% reduction of parasite load)” value was found to be 0%.

The subject of another experiment is Leishmania infantum. As to the kind of experiment: Percentage of activity against Leishmania infantum at 12.5 uM Concentration; Toxic upon mouse primary peritoneal macrophages. The class given is functional, organism-based.
Settings: not given
The method in brief: as §4
In the case of `COc1ccc2nc3cc(Cl)ccc3c(NCCCN(CCCNc3c4ccc(Cl)cc4nc4ccc(OC)cc34)C(=O)C(CC(=O)OC3CCCCC3)NC(=O)OC(C)(C)C)c2c1` (centres undefined), the Cytotoxicity entry was “Toxic”.

Take `COc1ccc2nc3cc(Cl)ccc3c(NCCCCCCCCCCCCNc3c4ccc(Cl)cc4nc4ccc(OC)cc34)c2c1`: the Cytotoxicity result was “Toxic”.

The next experiment has as its system MRC5. The experiment in a line: Cytotoxicity on MRC-5 cells at 6.25 uM. Type of experiment: functional. Particulars: Homo sapiens. An outline of the steps:
as §1
`COc1ccc2nc3cc(Cl)ccc3c(NCCCN(CCCNc3c4ccc(Cl)cc4nc4ccc(OC)cc34)C(=O)C(CC(=O)OC3CCCCC3)NC(=O)OC(C)(C)C)c2c1` (centres undefined): the cytotoxicity at 6.25 µM worked out at 100%.

`COc1ccc2nc3cc(Cl)ccc3c(NCCCCCCCCCCCCNc3c4ccc(Cl)cc4nc4ccc(OC)cc34)c2c1` registered a cytotoxicity at 6.25 µM of 0%.

For another experiment, the system named is Leishmania infantum. The experiment in a line: Percentage of activity against Leishmania infantum 6.25 uM. Type of experiment: functional.
Settings: not given
The method in brief:
as §4
Turning to `COc1ccc2nc3cc(Cl)ccc3c(NCCCN(CCCNc3c4ccc(Cl)cc4nc4ccc(OC)cc34)C(=O)C(CC(=O)OC3CCCCC3)NC(=O)OC(C)(C)C)c2c1` (centres undefined), the “Antileishmanial activity (% reduction of parasite load)” value was 80%.

For `COc1ccc2nc3cc(Cl)ccc3c(NCCCCCCCCCCCCNc3c4ccc(Cl)cc4nc4ccc(OC)cc34)c2c1`, the “Antileishmanial activity (% reduction of parasite load)” value came out at 80%.

For another experiment, the system named is Trypanosoma cruzi. The experiment in a line: Percentage of activity against Trypanosoma cruzi at 3.13 uM. The class given is functional.
Settings: not given
An outline of the steps:
as §3
In the case of `COc1ccc2nc3cc(Cl)ccc3c(NCCCN(CCCNc3c4ccc(Cl)cc4nc4ccc(OC)cc34)C(=O)C(CC(=O)OC3CCCCC3)NC(=O)OC(C)(C)C)c2c1` (centres undefined), the “Reduction of T. cruzi parasite load” value amounted to 20%.

`COc1ccc2nc3cc(Cl)ccc3c(NCCCCCCCCCCCCNc3c4ccc(Cl)cc4nc4ccc(OC)cc34)c2c1`: the “Reduction of T. cruzi parasite load” value amounted to 0%.

The test system of a further experiment is MRC5. The experiment in a line: Cytotoxicity on MRC-5 cells at 25 uM. To be noted: Homo sapiens. Type of experiment: functional. The method in brief:
as §1
In the case of `COc1ccc2nc3cc(Cl)ccc3c(NCCCN(CCCNc3c4ccc(Cl)cc4nc4ccc(OC)cc34)C(=O)C(CC(=O)OC3CCCCC3)NC(=O)OC(C)(C)C)c2c1` (centres undefined), the cytotoxicity at 25 µM amounted to 100%.

`COc1ccc2nc3cc(Cl)ccc3c(NCCCCCCCCCCCCNc3c4ccc(Cl)cc4nc4ccc(OC)cc34)c2c1` returned a cytotoxicity at 25 µM of 100%.

The test system of the next experiment is Trypanosoma brucei. The experiment in a line: Percentage of activity against Trypanosoma brucei at 6.25 uM. Type of experiment: functional.
Settings: not given
The method in brief: as §2
Take `COc1ccc2nc3cc(Cl)ccc3c(NCCCN(CCCNc3c4ccc(Cl)cc4nc4ccc(OC)cc34)C(=O)C(CC(=O)OC3CCCCC3)NC(=O)OC(C)(C)C)c2c1` (centres undefined): the “Inhibition of parasite multiplication” value is on record as 100%.

With `COc1ccc2nc3cc(Cl)ccc3c(NCCCCCCCCCCCCNc3c4ccc(Cl)cc4nc4ccc(OC)cc34)c2c1`, the “Inhibition of parasite multiplication” value is 100%.

A further experiment deals with Leishmania infantum. As to the kind of experiment: Percentage of activity against Leishmania infantum at 3.13 uM. Type of experiment: functional.
Settings: not given
The method in brief: as §4
Take `COc1ccc2nc3cc(Cl)ccc3c(NCCCN(CCCNc3c4ccc(Cl)cc4nc4ccc(OC)cc34)C(=O)C(CC(=O)OC3CCCCC3)NC(=O)OC(C)(C)C)c2c1` (centres undefined): the “Percent antileishmanial activity (reduction of parasite load)” value amounted to 60%.

Consider `COc1ccc2nc3cc(Cl)ccc3c(NCCCCCCCCCCCCNc3c4ccc(Cl)cc4nc4ccc(OC)cc34)c2c1`, for which the “Percent antileishmanial activity (reduction of parasite load)” value stood at 40%.
